High-throughput results as filed in PubChem BioAssay.
Compounds with a hit are over-represented: about 3.2% of the library has one in this group of screens.
DENV2 CPE rescue: inhibitors of DENV2 cytopathic effect | DENV2-infected cells, cytopathic effect rescue, plate reader | CPE inhibition, % at 9.99 µM | 350,000 tested, 1.7% active | AID 651640; in the data active = CPE inhibition above about 20%, passing the limit was not always enough; inconclusive = no clear call, values can overlap the other calls; tested in BHK-21 cells;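 also: 0% = median of neutral control wells and 100% = median of positive control wells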
Ecoli rRNA inh: selective bacterial rRNA inhibition in E. coli; E. coli WT GFP vs humanized-ribosome RFP mutants, fluorescence, 24 h; hits give low values; DMSO median 0, no signal -100; GFP signal change (wild-type ribosome), % (test concentration not listed); AID 720706; 350,000 tested, 1.6% active;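 active = significant combined selectivity score with lowered wild-type GFP, culture density cut under 30%, mutant RFP and density less affected; inactive = any of these conditions unmet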
MLL AF4-AF9 inh: MLL-AF4/AF9 protein interaction inhibition; P42568; AlphaScreen, biotin-AF4 peptide binding to FLAG-AF9; inhibition, % at 10 µM; 350,000 tested, 0.47% active; AID 651704;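 active = every replicate reaching a set inhibition limit, whatever the replicate mean, cut at about 25% in these data; inconclusive = mean inhibition reaches that limit but some replicates miss it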;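 also: 0% = plate neutral control median and 100% = total signal loss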
Target sequence (P42568 whole entry, looked up): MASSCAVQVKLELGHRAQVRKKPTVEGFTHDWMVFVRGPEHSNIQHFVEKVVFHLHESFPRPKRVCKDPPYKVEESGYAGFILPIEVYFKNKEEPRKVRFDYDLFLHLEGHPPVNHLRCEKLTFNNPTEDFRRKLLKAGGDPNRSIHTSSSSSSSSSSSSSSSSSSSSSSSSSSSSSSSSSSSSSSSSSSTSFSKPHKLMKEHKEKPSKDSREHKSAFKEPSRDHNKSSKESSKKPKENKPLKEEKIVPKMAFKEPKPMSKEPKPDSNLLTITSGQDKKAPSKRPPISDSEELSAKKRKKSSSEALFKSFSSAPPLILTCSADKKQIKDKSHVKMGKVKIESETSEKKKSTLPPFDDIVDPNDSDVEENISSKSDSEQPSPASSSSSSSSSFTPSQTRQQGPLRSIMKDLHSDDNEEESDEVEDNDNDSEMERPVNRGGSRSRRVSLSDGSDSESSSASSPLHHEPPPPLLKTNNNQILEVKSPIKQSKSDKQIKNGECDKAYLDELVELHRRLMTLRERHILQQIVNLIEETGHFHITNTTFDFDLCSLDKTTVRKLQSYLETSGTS
S100A4 inh HTS: inhibitors of human S100A4 binding to myosin IIA peptide; S100A4/TAMRA-MyoIIA peptide fluorescence polarization; inhibition, % at 10.7 µM; 360,000 tested, 0.14% active; P26447;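 active = mean inhibition of at least 70% across replicates, with every replicate also reaching that level; inconclusive = mean inhibition reaches 70% but some replicates fall short; inactive = mean inhibition below 70%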
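Material: S100A4 monomer (human). Medium: Calcium-containing HEPES buffer, pH 7.2. Probe or stimulus: labelled myosin peptide probe, 5 nM. Compound dosing: one concentration per compound. Timing: polarization read 5 min after assay mix addition, stable 5–60 min. Benchmarks: DMSO as neutral control, TFP as positive control.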
PfHsp90 set2: inhibits growth of yeast expressing Plasmodium falciparum Hsp90. S. cerevisiae expressing PfHsp90, BacTiter-Glo ATP, 48 h; yeast lacking PDR1 and PDR3 efflux regulators. inhibition, % at 9.4 µM. AID 504621. 310,000 tested, 0.32% active;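 active = every replicate shows inhibition above about 80%, whatever the replicate mean, limit read from the data; inconclusive = mean inhibition reaches the set limit but some replicate falls short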;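 also: 0% = DMSO neutral controls and 100% = 20 µM radicicol positive controls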
Cneo AK release: Cryptococcus neoformans lysis via adenylate kinase release; lysis activity, % at 15 µM; C. neoformans lysis, adenylate kinase release luminescence, 4 h; normalised: neutral wells 0, clomiphene wells 100; AID 651654; 360,000 tested, 0.2% active;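 active = mean lysis activity across replicates of at least 80%, whatever share of replicates individually reach that level; inactive = mean lysis activity below 80%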
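Test system: log-phase Cryptococcus neoformans yeast cells. Input: 5 × 10^6 yeast cells/mL. Medium: fresh YPD growth medium. Doses: single dose. Incubation: static 4 h at 37 °C with compound, 1 h detection. Measured by: luminescent adenylate kinase detection reagent. Read-out: signal increase indicating cell lysis. Benchmarks: Clomiphene.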
The depositor's hits bear a star; ? = inconclusive; . = no result given.

SMILES	DENV2 CPE rescue	Ecoli rRNA inh	MLL AF4-AF9 inh	S100A4 inh HTS	PfHsp90 set2	Cneo AK release
COc1ccc(CN(C)C[C@@H]2Oc3ccc(NC(=O)C4CCCCC4)cc3C(=O)N([C@H](C)CO)C[C@@H]2C)cc1	4	0	0	-3	.	2
CN(C)S(=O)(=O)c1cccc(C(=O)Nc2ccc3c(c2)CCC3)c1	1	-19*	1	-4	6	-8
CN(Cc1ccc(Cl)c(Cl)c1)C(=O)C1CC(=O)N(c2ccc3c(c2)OCCO3)C1 (configuration not stated)	30*	-2	-2	-2	.	1
C[C@@H]1CN([C@H](C)CO)C(=O)Cc2cc(NS(C)(=O)=O)ccc2O[C@@H]1CN(C)S(=O)(=O)c1ccccc1	0	-1	-1	4	.	-1
CCNC(=O)C[C@H]1CC[C@@H]2[C@H](COc3ccc(NC(=O)NC(C)C)cc3C(=O)N2C)O1	41*	4	-1	-15	.	-1
C[C@@H]1CN([C@@H](C)CO)C(=O)Cc2cc(NC(=O)CCCCCC(=O)Nc3ccccc3N)ccc2O[C@@H]1CN(C)Cc1ccc(Cl)c(Cl)c1	11	-6	2	4	.	0
C[C@@H]1CN([C@H](C)CO)C(=O)CCCn2cc(nn2)CO[C@@H]1CN(C)Cc1cccc(C(=O)O)c1	-4	2	-15	4	.	2
COc1ccc([Si](C)(C)[C@H]2[C@H](CCO)O[C@@]3(C(=O)N(Cc4ccc(NC(C)=O)cc4)c4ccccc43)[C@@H]2C)cc1	-8	.	2	-1	.	-12
O=C(NC1CCCCC1)N[C@@H]1C=C[C@@H](CC(=O)N2CCOCC2)O[C@@H]1CO	-3	4	38*	-3	.	-2
CNC[C@@H]1Oc2c(NS(=O)(=O)c3ccc(Cl)cc3)cccc2C(=O)N([C@@H](C)CO)C[C@@H]1C	-8	4	-2	9	.	2
C=CCn1c(C)cc(C(=O)CSc2nc3ccccc3c(=O)[nH]2)c1C	.	.	.	.	100*	-3
COc1ccc(S(=O)(=O)N(C)C[C@@H]2Oc3ccc(NC(=O)C4CC4)cc3C(=O)N([C@@H](C)CO)C[C@@H]2C)cc1	5	1	-5	-1	.	-1
CSc1nc(Cl)cc(Nc2ccccc2N)n1	.	-23*	-6	30	8	-2
CCOC(=O)c1ccc(NC(=S)NCCc2ccc(OC)c(OC)c2)cc1	-7	-28*	.	-3	-13	.
CCc1cc(C(=O)c2ccc(OC)cc2)c(NC(=O)COCC(=O)O)s1	6	-12	-1	-6	-7	-2
COc1cc(C=NNC(=O)c2ccc(NS(=O)(=O)c3cccs3)cc2)cc(Br)c1O	-1	-31*	2	-5	-14	1
CCCC#Cc1ccc2c(c1)O[C@@H](CN(C)C(=O)CN(C)C)[C@H](C)CN([C@H](C)CO)S2(=O)=O	-7	1	3	0	.	-1
CNC[C@@H]1OCCCC[C@H](C)Oc2ccc(NC(=O)Nc3ccc(F)cc3)cc2C(=O)N([C@H](C)CO)C[C@H]1C	.	-2	.	.	.	.
C[C@@H]1CN([C@H](C)CO)C(=O)c2cccc(NS(=O)(=O)c3cccs3)c2O[C@H]1CN(C)S(=O)(=O)c1ccc(F)cc1	-6	0	-3	-1	.	-4
Cc1ccc(C)c(NC(=O)C2CCCN(S(=O)(=O)c3ccc4[nH]c(=O)ccc4c3)C2)c1 (configuration not stated)	-5	3	0	-10	-8	0
N#CC1=C(N)Oc2cc(N)ccc2C1c1ccccc1F (configuration not stated)	-2	0	-7	-2	-2	0
C/C(=N\NC(=O)COc1ccc(C)cc1Br)c1cc([N+](=O)[O-])cs1	-4	-23*	-2	-2	-3	-1
O=C(Nc1ccc(Br)cc1Br)C1CC(=O)N(Cc2ccccc2)C1 (configuration not stated)	4	-34*	-13	0	7	0
